Measured values: ChEMBL document CHEMBL1122469, “Synthesis of 1-(aminomethyl)-1,2,3,4-tetrahydroisoquinolines and their actions at adrenoceptors in vivo and in vitro” (J Med Chem, 1983)
Calls of active or inactive are those of the source. The rule behind the calls is not given here.

Tests used:
Adrenergic receptor beta [1] = target: T1, Adrenergic receptor beta (Homo sapiens, UniProt P08588+P07550+P13945); assay: Beta adrenergic receptor agonist activity at compound concentration of 100 ug/mL in guinea pig, isolated, carbachol-contracted tracheal preparations; type: functional; conditions: Cavia porcellus; target entry is the homologue from another species
Adrenergic receptor beta [2] = target: T1, Adrenergic receptor beta; assay: Beta adrenergic receptor agonist activity in guinea pig, isolated, spontaneously beating, right atrial preparation; type: functional, tissue-based; conditions: Cavia porcellus; Cardiac atrium; target entry is the homologue from another species
Outline: (§1)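 Right atria from guinea pigs (300–400 g, either sex) killed by cervical dislocation, in 10-mL Krebs–Henseleit baths under 0.02 N tension, spontaneously beating; rate read by tachograph. Two cumulative isoproterenol curves, then one test-compound curve, 30-min intervals, three washes after each. The second isoproterenol curve was the reference, with a desensitization correction (factor 1.2). Intrinsic activity relative to isoproterenol = 1. Ratio = molar EC50 of drug ÷ molar EC50 of isoproterenol, same experiment.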

Adrenergic receptor beta [3] = target: T1, Adrenergic receptor beta; assay: Beta adrenergic receptor agonist activity in reserpine pre-treated guinea pig, isolated, spontaneously beating, right atrial preparation; type: functional, tissue-based; conditions: Cavia porcellus; Cardiac atrium; target entry is the homologue from another species
Outline: (§2)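 Guinea pigs given reserpine 5 mg/kg i.p., atria removed 18–24 h later and tested with tyramine 17 µmol/L beforehand. Spontaneously beating right atria in Krebs–Henseleit under 0.02 N tension, rate recorded. Cumulative isoproterenol curves (second used, corrected) and one test curve at 30-min intervals. Ratio = molar concentration at 50% own maximum ÷ isoproterenol equivalent, same experiment.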

Adrenergic receptor beta [4] = target: T1, Adrenergic receptor beta; assay: Beta adrenergic receptor antagonistic activity in guinea pig, isolated, carbachol-contracted tracheal preparations; type: functional, Cavia porcellus; conditions: target entry is the homologue from another species
Outline: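 Guinea pig trachea contracted with carbachol 10 µmol/L, 0.02 N resting tension, Krebs–Henseleit bath. Isoproterenol relaxation curves before and 15 min after antagonist, repeated at higher concentrations after washing. pA2 and slope from Schild plot (Arunlakshana–Schild). Slope difference from 1.0 tested by Student's t test.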

Adrenergic receptor beta [5] = target: T1, Adrenergic receptor beta; assay: Beta adrenergic receptor antagonistic activity in reserpine pre-treated guinea pig, isolated, spontaneously beating, right atrial preparation; type: functional, tissue-based, Cavia porcellus, Cardiac atrium; conditions: target entry is the homologue from another species
Felis catus [6] = assay: Activity ratio of molar concentration to molar concentration of isoproterenol in HR in choralose anaesthetized cats; type: functional
Outline: (§3)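 Chloralose (80 mg/kg) plus sodium phenobarbitone (6 mg/kg) i.p.-anesthetized, bilaterally vagotomized cats (2.3–3.6 kg, either sex), spontaneously breathing via tracheal cannula. Brachial vein injection in 0.9% NaCl. Carotid blood pressure and pulse-triggered heart rate recorded. Concurrent cumulative dose–response curves followed isoproterenol. Ratio = molar dose giving 50% of own maximum ÷ isoproterenol molar dose giving 50% of its maximum, same animal.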

[7] = Ratio of compound Emax(50) to that of isoproterenol Emax(50) in guinea pig, isolated, spontaneously beating, right atrial preparation; Expressed as drug Emax(50)/Iso Emax(50) mean; type: functional, Cardiac atrium; outline: as §1
[8] = Ratio of compound Emax(50) to that of isoproterenol Emax(50) in reserpine-pretreated, guinea pig, isolated, spontaneously beating, right atrial preparation; Expressed as drug Emax(50)/Iso Emax(50) mean; type: functional, Cardiac atrium; outline: as §2
Felis catus [9] = assay: Activity ratio of molar concentration to molar concentration of isoproterenol in DBP in choralose anaesthetized cats; type: functional; outline: as §3
Adrenergic receptor beta [10] = target: T1, Adrenergic receptor beta; assay: Beta adrenergic receptor agonist activity in guinea pig, isolated, carbachol-contracted tracheal preparations; type: functional; conditions: Cavia porcellus; target entry is the homologue from another species
Outline: (§4)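 Guinea pigs (300–400 g, either sex) killed by cervical dislocation. Trachea mounted in a 10-mL bath of Krebs–Henseleit under 0.02 N resting tension. Tone raised submaximally with carbachol 10 µmol/L, and relaxation recorded. Cumulative test-compound curves went up to 100 µg/mL, referenced to isoproterenol (=1). Where no maximum was reached, values reflect the 100 µg/mL response. Ratios were taken at 15% of isoproterenol maximum.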

Adrenergic receptor beta [11] = target: T1, Adrenergic receptor beta; assay: Beta adrenergic receptor agonist activity a in guinea pig, isolated, carbachol-contracted tracheal preparations; type: functional; conditions: Cavia porcellus; target entry is the homologue from another species; outline: as §4
Adrenergic receptor beta [12] = target: T1, Adrenergic receptor beta; assay: Beta adrenergic receptor antagonistic activity in guinea pig, isolated, carbachol-contracted tracheal preparations; NA = No antagonism of isoproterenol responses up to 2.2 x 10E-8 mol/L; type: functional; conditions: Cavia porcellus; target entry is the homologue from another species
Adrenergic receptor beta [13] = target: T1, Adrenergic receptor beta; assay: Beta adrenergic receptor antagonistic activity in reserpine pre-treated guinea pig, isolated, spontaneously beating, right atrial preparation; NA = No antagonism of isoproterenol responses up to 2.2 x 10E-8 mol/L; type: functional, tissue-based; conditions: Cavia porcellus; Cardiac atrium; target entry is the homologue from another species
Outline: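 Guinea pigs given reserpine 5 mg/kg i.p. 18–24 h before tissue removal, then checked with tyramine 17 µmol/L. Spontaneously beating right atrium held in Krebs–Henseleit at 0.02 N tension, with rate read by tachograph. Isoproterenol cumulative curves were run before and 15 min after adding the test drug, then repeated after washing at higher drug concentration. pA2 was determined by the Arunlakshana–Schild method.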

NCC1NCCc2cc(O)c(O)cc21 (centres undefined)
Intrinsic activity (Adrenergic receptor beta [1]): 0.2
pD2 (Adrenergic receptor beta [1]): 3.44
Intrinsic activity (Adrenergic receptor beta [2]): 0.7
pD2 (Adrenergic receptor beta [2]): 4.49
Intrinsic activity (Adrenergic receptor beta [3]): 0.53
pD2 (Adrenergic receptor beta [3]): 4.22
pA2 (Adrenergic receptor beta [4]): 4.66
pA2 (Adrenergic receptor beta [5]): 4.63
Activity ratio (Felis catus [6]): 12700
Ratio [7]: 8800
Ratio [8]: 32600

CC(C)NCC1NCCc2cc(O)c(O)cc21 (centres undefined)
Intrinsic activity (Adrenergic receptor beta [1]): 0.06
pD2 (Adrenergic receptor beta [1]): 3.49
Intrinsic activity (Adrenergic receptor beta [2]): 0.42
pD2 (Adrenergic receptor beta [2]): 5.05
Intrinsic activity (Adrenergic receptor beta [3]): 0.59
pD2 (Adrenergic receptor beta [3]): 5.18
pA2 (Adrenergic receptor beta [4]): 5.05
pA2 (Adrenergic receptor beta [5]): 4.84
Activity ratio (Felis catus [9]): 2200
Activity ratio (Felis catus [6]): 1700
Ratio [7]: 2700
Ratio [8]: 4400

Oc1ccc(CC2NCCc3cc(O)c(O)cc32)cc1O (centres undefined)
pD2 (Adrenergic receptor beta [10]): 6.45
Intrinsic activity (Adrenergic receptor beta [11]): 0.62
Intrinsic activity (Adrenergic receptor beta [2]): 0.94
pD2 (Adrenergic receptor beta [2]): 6.96
Intrinsic activity (Adrenergic receptor beta [3]): 0.95
pD2 (Adrenergic receptor beta [3]): 7.05
pA2 (Adrenergic receptor beta [12]): inactive
pA2 (Adrenergic receptor beta [13]): inactive
Ratio [7]: 26
Ratio [8]: 38

CC(C)(C)NCC1NCCc2cc(O)c(O)cc21 (centres undefined)
Intrinsic activity (Adrenergic receptor beta [1]): 0.18
pD2 (Adrenergic receptor beta [1]): 3.51
Intrinsic activity (Adrenergic receptor beta [2]): 0.14
pD2 (Adrenergic receptor beta [2]): 5.1
Intrinsic activity (Adrenergic receptor beta [3]): 0.29
pD2 (Adrenergic receptor beta [3]): 5.23
pA2 (Adrenergic receptor beta [4]): 5.76
pA2 (Adrenergic receptor beta [5]): 4.68
Activity ratio (Felis catus [6]): 900
Ratio [7]: 2100
Ratio [8]: 3600
